# From paper PMC7771250 (ACS Infectious Diseases, 2020)
# Where two headings read alike, the source gives them in different places.
# What was measured:
# Vero E6 cells [1] = settings: Vero E6, OpenData Portal screening data, Figure S14; cited from earlier work
# SARS-CoV-2 [2] = settings: Vero E6, OpenData Portal screening data, Figure S14; cited from earlier work
# Vero E6 cells [3] = settings: for cell toxicity in the CPE counter assay: Vero E6, up to 30.0 μM; for CC50: read-out: CPE CC50, uninfected Vero E6, 72 h; for cytotoxicity (reduction of cell viability): at 30.0 μM
# SARS-CoV-2 [4] = settings: similar CPE assay with SARS-CoV-2 in Vero E6 cells; cited from earlier work
# [5] = tested on: SARS-CoV-2 spike pseudotyped particle (PP); assay: microbe, parasite or virus in culture; format: cell-based; settings: Severe acute respiratory syndrome coronavirus 2, HEK-293T, 48 h, read-out: PP EC50
# [6] = cited from earlier work; for T1/2: 85 (chloroquine)
# SARS-CoV-2 [7] = assay: microbe, parasite or virus in culture; format: cell-based, SARS CoV-2 (USA_WA1/2020); settings: Severe acute respiratory syndrome coronavirus 2, Vero C1008, 72 h, read-out: CPE EC50, Vero E6, 72 h; table: mean ± confidence interval
# in vitro = settings: human
# LC3B [8] = assay: LC3B immunostaining autophagy assay, average of four cell lines; format: cell-based; settings: for EC50: 16 h, read-out: autophagy EC50
# LC3B [9] = assay: LC3B immunostaining autophagy assay in Vero E6 cells; format: cell-based, monkey; settings: Vero E6, about 16 h; for LC3B spot accumulation: 50 to 0.02 μM
# How it was run: (§1)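 Cells were seeded overnight to 60% confluence and dosed at 8 points, 1:3 from 50 μM to 0.02 μM. They were fixed in ice-cold methanol for 10 min at −30 °C, blocked, and stained with rabbit anti-LC3B for 2 h at RT, AlexaFluor-647 anti-rabbit for 1 h, and Hoechst. Six fields per well were imaged. Spot count was normalized to DMSO (0%) and a reference (100%). Points with viability below 20% were excluded.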
# Vero E6 cells [10] = assay: Cell; format: cell-based, monkey
# Vero E6 cells [11] = settings: drug-repurposing screen in Vero E6 cells; cited from earlier work
# acidic organelles = assay: LysoTracker Deep Red staining in Vero E6 cells; format: cell-based, monkey
# [12] = cited from earlier work
# LC3B [13] = assay: LC3B immunostaining autophagy assay in Huh-7.5 cells; format: cell-based, human
# How it was run: as §1
# [14] = tested on: human bronchial epithelial cells; settings: LDH release, 24 and 96 h
# SARS-CoV-2 [15] = format: cell-based; settings: EpiAirway, positive control
compound,measurement,setting,value
CO/C1=C\C(C)=C\[C@@H](C)[C@@H](O)[C@@H](C)C/C(C)=C/C=C/[C@H](OC)[C@@H]([C@@H](C)[C@@H](O)[C@H](C)[C@@]2(O)C[C@@H](O)[C@H](C)[C@@H](C(C)C)O2)OC1=O [Bafilomycin A1],cytotoxicity,Vero E6 cells [1],highly cytotoxic
same,SARS-CoV-2 CPE inhibition,SARS-CoV-2 [2],able to block SARS-CoV-2 CPE at nontoxic nanomolar concentrations
CC(C)(O)CNc1ncc(-c2ccnc(Nc3ccnc(Cl)c3)n2)c(CC2CC2)n1 [VPS34-IN-1],cytotoxicity,Vero E6 cells [1],cytotoxicity was observed at higher concentrations
same,SARS-CoV-2 CPE inhibition,SARS-CoV-2 [2],potently inhibited the SARS-CoV-2 CPE at concentrations that were not cytotoxic
CCN(CC)CCCC(C)Nc1ccnc2cc(Cl)ccc12 (centres unmarked) [chloroquine],cell toxicity in the CPE counter assay,Vero E6 cells [3],no associated cell toxicity
same,CC50,Vero E6 cells [3],> 30 µM
same,EC50,SARS-CoV-2 [4],42 µM
same,EC50,[5],1.37 ± 0.1 µM
same,T1/2,[6]; 86 (hydroxychloroquine),30 to 60 days
same,plasma bound,[6],50–70%
same,EC50,SARS-CoV-2 [7],2.01 µM
same,CC50,in vitro,12 ± 0.51 µM
same,EC50,LC3B [8],3.29 ± 1.86 µM
CN(C)CCCN1c2ccccc2CCc2ccc(Cl)cc21 [clomipramine],increase of LC3B spot count,LC3B [9]; normalized to DMSO (0%) and CQ (100%),40%
same,cytotoxicity (reduction of cell viability),Vero E6 cells [3]; Vero E6,less than 20%
same,CC50,Vero E6 cells [3],> 30 µM
same,cytotoxicity on the basis of nuclei counts,"Vero E6 cells [10]; Vero E6, at 50 μM",not cytotoxic
same,Vd,[6],high Vd
same,CC50,Vero E6 cells [11],> 30 µM
same,LysoTracker staining,acidic organelles,dramatic elevations in LysoTracker relative spot intensity
same,CC50,in vitro,18.6 ± 0.29 µM
same,LC3B increase across the cell lines,"LC3B [8]; Vero E6, HeLa, HEK293T, Huh-7.5",effective in increasing LC3B in all cell lines except for Vero E6
CCN(CC)CCNc1ccc(CO)c2sc3ccccc3c(=O)c12 [hycanthone],LC3B spot accumulation,LC3B [9],maximal spot counts
same,cytotoxicity (reduction of cell viability),Vero E6 cells [3]; Vero E6,~100%
same,EC50,[5],1.88 ± 0.08 µM
same,cells killed,"Vero E6 cells [10]; Vero E6, at 50 μM",approximately 60%
same,EC50,SARS-CoV-2 [7],5.79 ± 0.26 µM
same,CC50,in vitro,11.7 ± 0.49 µM
same,EC50,LC3B [8],7.35 ± 4.7 µM
same,absorption,[12]; monkey,well-absorbed in monkey
same,T1/2,"[12]; species not given, human data lacking",0.12 to 0.21 days
CCN(CCO)CCCC(C)Nc1ccnc2cc(Cl)ccc12 (centres unmarked) [hydroxychloroquine],cell toxicity in the CPE counter assay,Vero E6 cells [3],no associated cell toxicity
same,CC50,Vero E6 cells [3],> 30 µM
same,EC50,SARS-CoV-2 [4],9.21 µM
same,EC50,[5],2.19 ± 0.07 µM
same,T1/2,[6]; 86 (hydroxychloroquine),~40 days
same,absorption,"[6]; ref 82 (clomipramine), 86 (hydroxychloroquine)",rapid and complete absorption
same,EC50,SARS-CoV-2 [7],4.47 µM
same,CC50,in vitro,16.7 ± 20.3 µM
same,EC50,LC3B [8],6.55 ± 6.67 µM
OC(c1cc(C(F)(F)F)nc2c(C(F)(F)F)cccc12)C1CCCCN1 (centres unmarked) [mefloquine],LC3B spot accumulation,LC3B [9],ineffective at inducing LC3B spot accumulation
same,cytotoxicity,"Vero E6 cells [3]; at 15.0 to 30.0 μM, Vero E6",100%
same,EC50,SARS-CoV-2 [4],7.11 µM
same,EC50,[5],8.84 ± 0.64 µM
same,cytotoxicity on the basis of nuclei counts,"Vero E6 cells [10]; Vero E6, at 50 μM",completely toxic
same,toxicity in the LysoTracker assay,"Vero E6 cells [10]; Vero E6, highest concentration (50 μM)",toxic at the highest concentration
same,CC50,Vero E6 cells [11],> 18.5 µM
same,LysoTracker staining,acidic organelles,dramatic elevations in LysoTracker relative spot intensity
same,EC50,SARS-CoV-2 [7],3.85 ± 0.24 µM
same,CC50,in vitro,5.4 ± 0.01 µM
same,EC50,"LC3B [13]; Homo sapiens, Huh7.5, read-out: autophagy EC50",7.3 µM
same,LC3B spot counts,LC3B [13]; Huh-7.5,increased LC3B spot counts even at low concentrations
CCC(CC)COC(=O)[C@H](C)N[P@](=O)(OC[C@H]1O[C@@](C#N)(c2ccc3c(N)ncnn23)[C@H](O)[C@@H]1O)Oc1ccccc1 [remdesivir],cell toxicity in the CPE counter assay,Vero E6 cells [3],no apparent cytotoxicity
same,cytotoxicity in EpiAirway,[14],without any cytotoxicity
same,reduction of viral titers,SARS-CoV-2 [15],highly effective in reducing viral titers
same,EC50,SARS-CoV-2 [7],7.04 µM
